Data: ChEMBL document CHEMBL4396920, “DL5050, a Selective Agonist for the Human Constitutive Androstane Receptor” (ACS Med Chem Lett, 2019)

Columns and labels:
[1] = molecular target: T1, Nuclear receptor subfamily 1 group I member 3 (Homo sapiens, UniProt Q14994); test: Agonist activity at human CAR transfected in human HepG2 cells cotransfected with CYP2B6 incubated for 23 hrs by luciferase reported gene assay; type: cell-based
T1 sequence (Q14994 whole entry): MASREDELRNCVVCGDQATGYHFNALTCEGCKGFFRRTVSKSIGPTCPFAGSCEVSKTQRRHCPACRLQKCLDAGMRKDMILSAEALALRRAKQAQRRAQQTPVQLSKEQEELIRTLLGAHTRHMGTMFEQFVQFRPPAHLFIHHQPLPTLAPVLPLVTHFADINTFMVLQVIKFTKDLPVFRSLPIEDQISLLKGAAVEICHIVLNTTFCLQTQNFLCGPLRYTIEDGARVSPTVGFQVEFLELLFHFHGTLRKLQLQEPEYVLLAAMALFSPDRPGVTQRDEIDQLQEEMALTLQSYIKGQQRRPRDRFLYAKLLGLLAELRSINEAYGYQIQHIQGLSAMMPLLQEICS
How it was run: (§1)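 qHTS luciferase reporter assay in a double-stable HepG2-CYP2B6-hCAR line. EC50 and Emax (fold luciferase signal over vehicle/basal) derived by nonlinear regression; Emax/EC50 ratio computed from these. Mean ± SEM of at least three independent experiments in quadruplicate.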

[2] = molecular target: T1, Nuclear receptor subfamily 1 group I member 3; test: Ratio of Emax to EC50 for agonist activity at human CAR transfected in human HepG2 cells cotransfected with CYP2B6 by luciferase reporter gene assay; type: cell-based; how it was run: as §1
HepG2 [3] = test: Cytotoxicity against human HepG2 cells harbouring CYP2B6-hCAR gene assessed as reduction in cell viability at >10 uM incubated for 24 hrs by cell titer-Glo cell viability assay; type: ADME, cell-based; conditions: hepg2, 24 h
[4] = molecular target: T2, Nuclear receptor subfamily 1 group I member 2 (Homo sapiens, UniProt O75469); test: Agonist activity at human PXR transfected in human HepG2 cells cotransfected with CYP3A4 incubated for 23 hrs by luciferase reporter gene assay; type: cell-based
T2 sequence (O75469 whole entry): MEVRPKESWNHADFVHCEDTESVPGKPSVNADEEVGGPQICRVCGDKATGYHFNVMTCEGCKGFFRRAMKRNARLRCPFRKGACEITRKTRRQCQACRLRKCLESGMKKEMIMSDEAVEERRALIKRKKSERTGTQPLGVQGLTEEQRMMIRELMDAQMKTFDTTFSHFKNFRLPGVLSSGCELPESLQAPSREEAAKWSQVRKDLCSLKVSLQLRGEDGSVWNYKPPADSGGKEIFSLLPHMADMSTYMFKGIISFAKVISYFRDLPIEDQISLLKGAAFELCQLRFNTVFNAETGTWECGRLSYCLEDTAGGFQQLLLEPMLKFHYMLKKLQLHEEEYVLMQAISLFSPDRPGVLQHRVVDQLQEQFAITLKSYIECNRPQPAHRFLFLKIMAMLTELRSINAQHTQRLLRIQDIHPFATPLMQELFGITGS

[5] = molecular target: T2, Nuclear receptor subfamily 1 group I member 2; test: Ratio of Emax to EC50 for agonist activity at human PXR transfected in human HepG2 cells cotransfected with CYP3A4 by luciferase reporter gene assay; type: cell-based
HepG2 [6] = test: Cytotoxicity against human HepG2 cells harbouring CYP2B6-hCAR gene assessed as cell viability at 92 uM incubated for 24 hrs by cell titer-Glo cell viability assay; type: ADME, cell-based; conditions: hepg2, 24 h
[7] = molecular target: T1, Nuclear receptor subfamily 1 group I member 3; test: Agonist activity at human CAR in human primary hepatocytes assessed as increase in CYP2B6 gene expression incubated for 24 hrs by RT-PCR analysis; type: cell-based
How it was run: (§2)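 Hepatocytes from human liver donor HL-#151, treated with test compound at 0.5, 1 and 5 μM or vehicle; CITCO (0.5–5 μM), PB (1 mM) and RIF (10 μM) as references. CYP2B6 and CYP3A4 mRNA measured by RT-PCR and normalized to vehicle control. Mean ± SD of three independent experiments.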

[8] = molecular target: T2, Nuclear receptor subfamily 1 group I member 2; test: Agonist activity at human PXR in human primary hepatocytes assessed as slight increase in CYP3A4 gene expression at 0.5 to 5 uM incubated for 24 hrs by RT-PCR analysis; type: cell-based; how it was run: as §2
[9] = molecular target: T1, Nuclear receptor subfamily 1 group I member 3; test: Agonist activity at human CAR in human primary hepatocytes assessed as slight increase in CYP2B6 level at 0.5 to 5 uM incubated for 72 hrs by Western blot analysis; type: cell-based
How it was run: (§3)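 Hepatocytes from liver donor #151, given the same treatments as the mRNA study. CYP2B6 and CYP3A4 protein detected by immunoblotting; representative blots.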

[10] = molecular target: T1, Nuclear receptor subfamily 1 group I member 3; test: Agonist activity at human CAR in human primary hepatocytes assessed as increase in CYP2B6 level incubated for 72 hrs by Western blot analysis; type: cell-based; how it was run: as §3
[11] = molecular target: T2, Nuclear receptor subfamily 1 group I member 2; test: Agonist activity at human PXR in human primary hepatocytes assessed as slight increase in CYP3A4 level at 0.5 to 5 uM incubated for 72 hrs by Western blot analysis; type: cell-based; how it was run: as §3
[12] = molecular target: T1, Nuclear receptor subfamily 1 group I member 3; test: Agonist activity at human CAR in human primary hepatocytes assessed as increase in CYP2B6 gene expression at 1 mM incubated for 24 hrs by RT-PCR analysis; type: cell-based; conditions: 1000 µM
How it was run: (§4)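 Human primary hepatocytes from liver donor HL-#151 were treated with compound at 0.5, 1 or 5 μM, phenobarbital (1 mM), rifampicin (10 μM) or vehicle. CYP2B6 and CYP3A4 mRNA was measured by RT-PCR and normalized against vehicle control. Results are mean ± SD of three independent experiments.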

[13] = molecular target: T2, Nuclear receptor subfamily 1 group I member 2; test: Agonist activity at human PXR in human primary hepatocytes assessed as increase in CYP3A4 gene expression at 1 mM incubated for 24 hrs by RT-PCR analysis; type: cell-based; conditions: 1000 µM; how it was run: as §4
[14] = molecular target: T1, Nuclear receptor subfamily 1 group I member 3; test: Agonist activity at human CAR in human primary hepatocytes assessed as increase in CYP2B6 gene expression at 0.5 to 5 uM incubated for 24 hrs by RT-PCR analysis; type: cell-based; how it was run: as §2

Structure (SMILES)	EC50 ([1]; read-out: EC50) [µM]	Ratio [2]	Activity (HepG2 [3])	also measured
Clc1ccc(CO/N=C/c2c(-c3ccc(C4CCCCC4)cc3)nc3sccn23)cc1Cl	> 100	< 0.03	Toxic	
C(=N\OCc1ccc(Oc2ccccc2)cc1)/c1c(-c2ccc3ccccc3c2)nc2occn12			Toxic	EC50 ([1]; hepg2): Not Active; EC50 [4]: 1.1 µM; Ratio [5]: 1.6
Clc1ccc(CO/N=C/c2c(-c3ccc4ccccc4c3)nc3occn23)c(Cl)c1	1.5	2.3	Toxic	
Clc1ccc(CO/N=C/c2c(-c3ccc4ccccc4c3)nc3occn23)cc1	0.99	4.2	Toxic	
CCc1nc2sccn2c1/C=N/OCc1ccc(Cl)c(Cl)c1	2.6	1.4	Toxic	
CC(C)c1ccc(-c2nc3sccn3c2/C=N/OCc2ccc(Cl)c(Cl)c2)cc1	0.59	5.1	Toxic	
Clc1cccc(-c2nc3sccn3c2/C=N/OCc2ccc(Cl)c(Cl)c2)c1	1.1	2.1	Toxic	
C(=N\OC1Cc2ccccc2C1)/c1c(-c2ccc3ccccc3c2)nc2occn12	0.98	3.8	Toxic	
Fc1ccc(-c2nc3sccn3c2/C=N/OCc2ccc(Cl)c(Cl)c2)cc1	0.67	3.9	Toxic	
Clc1ccc(CO/N=C/c2c(-c3ccc4ccccc4c3)nc3sccn23)cc1Cl	0.38	6.1	Toxic	
Clc1ccc(CO/N=C/c2c(-c3ccccc3)nc3sccn23)cc1Cl	0.58	4	Toxic	
Fc1c(F)c(F)c(CO/N=C/c2c(-c3ccc4ccccc4c3)nc3occn23)c(F)c1F	1.7	1.8	Toxic	
FC(F)(F)c1ccc(-c2nc3sccn3c2/C=N/OCc2ccc(Cl)c(Cl)c2)cc1	0.88	2.6	Toxic	
COc1ccc(CO/N=C/c2c(-c3ccc4ccccc4c3)nc3occn23)cc1	4.4	0.75	Toxic	
C(=N\OCc1ccccc1)/c1c(-c2ccc3ccccc3c2)nc2occn12	0.84	5.2		EC50 [4]: 7.3 µM; Ratio [5]: 1; Activity (HepG2 [6]): Non-Toxic
FC(F)(F)c1ccc(CO/N=C/c2c(-c3ccc4ccccc4c3)nc3occn23)cc1	0.47	6		EC50 [4]: 2 µM; Ratio [5]: 0.85; Activity (HepG2 [6]): Non-Toxic
N#Cc1ccc(-c2nc3sccn3c2/C=N/OCc2ccc(Cl)c(Cl)c2)cc1	3.4	0.65	Toxic	
Clc1ccc(-c2nc3occn3c2/C=N/OCc2ccc(Cl)c(Cl)c2)cc1	0.41	10		EC50 [4]: 1.3 µM; Ratio [5]: 1.3; Activity [7]: Dose-dependent effect; Activity [8]: Active; Activity (HepG2 [6]): Non-Toxic; Activity [9]: Active
CC(C)(C)c1ccc(CO/N=C/c2c(-c3ccc4ccccc4c3)nc3occn23)cc1	7.9	0.29	Toxic	
Clc1ccc(CO/N=C/c2c(-c3ccc4ccccc4c3)nc3occn23)cc1Cl	0.37	10		EC50 [4]: 5.9 µM; Ratio [5]: 0.37; Activity [7]: Dose-dependent effect; Activity [8]: Active; Activity [10]: Dose-dependent effect; Activity [11]: Active; Activity (HepG2 [6]): Non-Toxic
CCC1(c2ccccc2)C(=O)NC(=O)NC1=O [PHENOBARBITAL]				Activity [12]: Active; Activity [13]: Active
CC(C)(C)c1ccc(-c2nc3sccn3c2/C=N/OCc2ccc(Cl)c(Cl)c2)cc1	2.4	0.83	Toxic	
CC1(C)CCC(C)(C)c2cc(-c3nc4sccn4c3/C=N/OCc3ccc(Cl)c(Cl)c3)ccc21			Toxic	EC50 ([1]; hepg2): Not Active; EC50 [4]: 3.6 µM; Ratio [5]: 0.64
Clc1ccc(CO/N=C/c2c(-c3ccc(-c4ccccc4)cc3)nc3sccn23)cc1Cl			Toxic	EC50 ([1]; hepg2): Not Active; EC50 [4]: 57 µM; Ratio [5]: 0.06
Clc1ccc(-c2nc3sccn3c2/C=N/OCc2ccc(Cl)c(Cl)c2)cc1			Toxic	EC50 [4]: 0.99 µM; Activity [14]: Active
Clc1ccc(CO/N=C/c2c(-c3cccc4ccccc34)nc3sccn23)cc1Cl	0.94	2.3	Toxic	
COc1ccc(-c2nc3sccn3c2/C=N/OCc2ccc(Cl)c(Cl)c2)cc1	0.49	4.9	Toxic	
Clc1ccccc1CO/N=C/c1c(-c2ccc3ccccc3c2)nc2occn12	1.1	3.5	Toxic	
Clc1ccc(CO/N=C/c2c(-c3ccc(Br)cc3)nc3sccn23)cc1Cl	0.48	5	Toxic	
Cc1ccc(-c2nc3sccn3c2/C=N/OCc2ccc(Cl)c(Cl)c2)cc1	0.49	5.5	Toxic	
